Test results taken from the EternaBench riboswitch data.

Key:
MS2 coat protein [1] = assay: apparent Kd, MS2 coat protein; higher = weaker binding; RNA-MaP array
Summary of the method: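 Fluorescently labeled MS2 coat protein, from 1.5 nM to 3 μM, was incubated at room temperature with designed RNAs transcribed on an Illumina sequencing chip from sequenced DNA templates. Times ran from 0.8–1.5 h at the lowest concentrations to 10–20 min at the highest, in Tris-HCl pH 7.5 buffer with KCl, MgCl2, BSA, DTT, tRNA and Tween20, with or without input ligand. Each apparent Kd is the median of per-cluster binding-curve fits, and designs with fewer than 10 measured clusters were excluded.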

MS2 coat protein [2] = assay: apparent Kd, MS2 coat protein; higher = weaker binding; RNA-MaP array; FMN 200 µM where present
Summary of the method: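 Stalled E. coli RNA polymerase transcribed the designs on Illumina sequencing-chip clusters. SNAP-549-labelled MS2 coat protein was titrated from 0.7 or 1.5 nM, doubling to 3 µM, without and then with constant ligand, in 100 mM Tris-HCl pH 7.5, 80 mM KCl, 4 mM MgCl2, BSA, DTT, yeast tRNA and Tween-20. Per-cluster binding curves were fitted to green signal normalised to red-channel RNA signal and control-cluster median Fmax. The apparent Kd is the median of the filtered fits.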

[3] = designed as: ON switch for theophylline, no ligand
[4] = ligand present: theophylline, designed as: ON switch for theophylline
[5] = designed as: ON switch for flavin mononucleotide, no ligand
[6] = ligand present: flavin mononucleotide, designed as: ON switch for flavin mononucleotide
[7] = designed as: OFF switch for flavin mononucleotide, no ligand
[8] = ligand present: flavin mononucleotide, designed as: OFF switch for flavin mononucleotide

How did the “apparent Kd” value (MS2 coat protein [1]; [3]) turn out when “GGAAAAUAUAGGGAUACCAGAUAUGGCGUUGACAUGAGGAUCACCCAUGUCUUAGCAGUGAUCCCUUGGCAGCCCACACCAUCCG” was run?
The value was 71.6 nM.

And the “apparent Kd” value (MS2 coat protein [1]; [4])?
The value was 34 nM.

How did the “apparent Kd” value (MS2 coat protein [1]; designed as: OFF switch for tryptophan, no ligand) turn out when “AGCUCGACUCGCAGCUGGAUGCCCGCUUGCCGAGGACCGGUACGGCCGCCACUCGUCACUCGACAUGAGGAUCACCCAUGUGAUA” was run?
The value was 88.3 nM.

What about the “apparent Kd” value (MS2 coat protein [1]; ligand present: tryptophan, designed as: OFF switch for tryptophan) of the same sequence?
Its value is 45.6 nM.

With “UUUGUAUAGCAGAAGGCGUUAUUAGGAUGGCUACGAGGAUAUGCGGUACUCUAUUAGUACAUGAGGAUCACCCAUGUGUGGGCC” as the sequence, how does the “apparent Kd” value (MS2 coat protein [1]; [5]) read?
Its value is 214 nM.

What about the “apparent Kd” value (MS2 coat protein [1]; [6]) of the same sequence?
The value was 145 nM.

Which results are given for “UAGAAACUCGUAAGGAUAUCCGAAGAGAAAAUGAGGGAGAAGGUACAUGAGGAUCACCCAUGUAUGAAAUGGAC”?
apparent Kd (MS2 coat protein [1]; [7]): 7.64 nM; apparent Kd (MS2 coat protein [1]; [8]): 7.98 nM

Which results are given for “ACCGAGGCAAUGGAUACCAGUGCGCCACAAUCGUGCUUCAACAUGAGGAUCACCCAUGUGCACCCUUGGCAGCCAACGGGCUCAU”?
apparent Kd (MS2 coat protein [1]; designed as: OFF switch for theophylline, no ligand): 21.9 nM; apparent Kd (MS2 coat protein [1]; ligand present: theophylline, designed as: OFF switch for theophylline): 19.9 nM

Which results are given for “GCACAACAUGAGGAUCACCCAUGUCGAGAUACCAGAACAUAUAUAUUCCCUUGGCAGCUCACACCUUUAAUGUAAAAUUCUUUGG”?
apparent Kd (MS2 coat protein [1]; [3]): 12.7 nM; apparent Kd (MS2 coat protein [1]; [4]): 14.5 nM

With “CAGGUGUUAGGAUAUCGGAGAUCGAGACCGACGGGAUGAGCCGAGAAGGAACAUGAGGAUCACCCAUGUAGGUG” as the sequence, how does the “apparent Kd” value (MS2 coat protein [2]; [7]) read?
Its value is 575 nM.

What about the “apparent Kd” value (MS2 coat protein [2]; [8]) of the same sequence?
The value was 247 nM.

“GUUAAACAUGAGGAUCACCCAUGUAAGGAUAUGCUGCGGUCGAGAUGAAGUGAAUGCAGCAGAAGGUACAAUUG” was tested. Which “apparent Kd” value (MS2 coat protein [2]; [7]) did it give?
The value was 116 nM.

What about the “apparent Kd” value (MS2 coat protein [2]; [8]) of the same sequence?
The value was 99.9 nM.

“AAAUAAACUAGCAUAAUAACCUCACAUGAGGAUCACCCAUGUCAGGAUAUCUGUCCUAAAAGGACAGAGAAGGGACGUGCUAGG” was tested. Which “apparent Kd” value (MS2 coat protein [2]; [7]) did it give?
The value was 5.68 nM.

And the “apparent Kd” value (MS2 coat protein [2]; [8])?
Its value is 6.95 nM.

For “CAGUAAUUCGAAGGAUAUGGUUACAUGAGGAUCACCCAUGUAUGAUUUGUGAUCUUAAAAUUGAUCCAGAAGGUCGAAUUACUG”, which “apparent Kd” value (MS2 coat protein [2]; [7]) is on record?
Its value is 206 nM.

And the “apparent Kd” value (MS2 coat protein [2]; [8])?
The value was 330 nM.

With “ACACAACAUGAGGAUCACCCAUGUCAGGAUAUGCAGAACAAGAACAAGACAAGACAGAGCAGAAGGGACAACAC” as the sequence, how does the “apparent Kd” value (MS2 coat protein [2]; [7]) read?
The value was 39.4 nM.

What about the “apparent Kd” value (MS2 coat protein [2]; [8]) of the same sequence?
Its value is 35.6 nM.

“CGCGGACAAGAGAAGGCCAGACCUCGGAACUUGAGGCACCGCUAGGCAUGGAGGAUAUCUUGACAUGAGGAUCACCCAUGUACA” was tested. Which “apparent Kd” value (MS2 coat protein [2]; [5]) did it give?
The value was 86.3 nM.

What about the “apparent Kd” value (MS2 coat protein [2]; [6]) of the same sequence?
The value was 18.1 nM.

With “GCCGAGUGAGGAUAUAGCCAGGUUCGAUAAGGUCGAAUCGGCUAGAAGGCACAUGAGGAUCACCCAUGUGGGUA” as the sequence, how does the “apparent Kd” value (MS2 coat protein [2]; [7]) read?
The value was 225 nM.

What about the “apparent Kd” value (MS2 coat protein [2]; [8]) of the same sequence?
The value was 449 nM.

What does the source list for “UGCAGACGAGGAUAUGAUGUCAUAGACAUGAGGAUCACCCAUGUGAUCAAUUAAUUAAGAUCAGAAGGCGUCUGCA”?
apparent Kd (MS2 coat protein [2]; [7]): 315 nM; apparent Kd (MS2 coat protein [2]; [8]): 218 nM

What does the source list for “CUUUUGUGAGGAUAUCAGUAGUAAAUAAAUUAAAUUACUACUGAGAAGGCACAUGAGGAUCACCCAUGUUCCUC”?
apparent Kd (MS2 coat protein [2]; [7]): 38.3 nM; apparent Kd (MS2 coat protein [2]; [8]): 249 nM

Which results are given for “CGGUAGGGAGGAUAUCCAAUAUAUGACAUGAGGAUCACCCAUGUUUCCACUCGUACCUCCGGAGAAGGCCCAUCCC”?
apparent Kd (MS2 coat protein [2]; [7]): 19.7 nM; apparent Kd (MS2 coat protein [2]; [8]): 20.4 nM

For “GUAGAACAUGAGGAUCACCCAUGUGAGGGCGCAUGAGGAUAUGUCCGUACCUAGCAUACGAUAGAAGGCAUGGUGC”, which “apparent Kd” value (MS2 coat protein [2]; [5]) is on record?
The value was 38.7 nM.

What about the “apparent Kd” value (MS2 coat protein [2]; [6]) of the same sequence?
The value was 27.4 nM.

With “GUAUUUGGUUAGGAUAUUGACUCGAGAUCGAGAUAAGAAGGAGCCACAUGAGGAUCACCCAUGUCUAUCCAAGA” as the sequence, how does the “apparent Kd” value (MS2 coat protein [2]; [7]) read?
Its value is 27 nM.

What about the “apparent Kd” value (MS2 coat protein [2]; [8]) of the same sequence?
Its value is 29.6 nM.

“ACAUUUAAUACAGGAUAUGUUAGUAUACAGUAGAUUGGUUAUUACACAACAACAGAAGGGUAGUACAUGAGGAUCACCCAUGUA” was tested. Which “apparent Kd” value (MS2 coat protein [2]; [5]) did it give?
Its value is 15.6 nM.

And the “apparent Kd” value (MS2 coat protein [2]; [6])?
Its value is 12.1 nM.

For “GGGUACAUCGGAGGAUAUCAUGUAAAUACAUGAGGAUCACCCAUGUCGAUGGAGACAUCGGAGAUUGAGAAGGACGAUGUACCG”, which “apparent Kd” value (MS2 coat protein [2]; [5]) is on record?
Its value is 320 nM.

What about the “apparent Kd” value (MS2 coat protein [2]; [6]) of the same sequence?
The value was 14 nM.

For “CGCAAUAUACAGAAGGAGUUAUUUAGAGGUUUACUAGGAUAUGUUCACAUGAGGAUCACCCAUGUCAUAUGGUUUUUUAUUGCG”, which “apparent Kd” value (MS2 coat protein [2]; [7]) is on record?
Its value is 10.1 nM.

What about the “apparent Kd” value (MS2 coat protein [2]; [8]) of the same sequence?
Its value is 8.96 nM.

How did the “apparent Kd” value (MS2 coat protein [2]; [5]) turn out when “GCGUACAUCGGAGGAUAUCAUGUAAAUACAUGAGGAUCACCCAUGUCGAUGGAGACAUCGGAGAUUGAGAAGGCCGAUGUACCG” was run?
The value was 157 nM.

And the “apparent Kd” value (MS2 coat protein [2]; [6])?
Its value is 8.42 nM.

“UCGAACGGAAACAAAGUCGAUAGACAUGAGGAUCACCCAUGUAAGGAUAUGCCUACUAAAAGUAGGCAGAAGGUACGCGUUCGA” was tested. Which “apparent Kd” value (MS2 coat protein [2]; [7]) did it give?
Its value is 18.9 nM.

And the “apparent Kd” value (MS2 coat protein [2]; [8])?
Its value is 28.1 nM.
